Assay results published in ChEMBL document CHEMBL1154044, “5-Nitro-2-furyl derivative actives against Trypanosoma cruzi: preliminary in vivo studies” (Eur J Med Chem, 2009).
Calls of active or inactive are those of the source. The rule behind the calls is not given here.

Assays:
[1] = tested on: Mus musculus; experiment: Toxicity in CD1 mouse heart at 450 mg/kg, po after 3 days by histological study; assay type: organism-based; set-up: dose 450 mg/kg, route oral; settings: in vivo, 72 h
Outline: (§1)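 Healthy female CD1 mice (20–22 g), 5–7 per group, given a single oral (intragastric) or i.p. dose in saline:Tween 80 (4:1) vehicle. Sacrificed on day 3 after ether anaesthesia. Organs fixed in 10% aqueous formalin for histology. Scored against untreated animals from no change to +++ (many changes).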

[2] = tested on: Mus musculus; experiment: Toxicity in CD1 mouse intestine at 300 mg/kg, ip after 3 days by histological study; assay type: organism-based; set-up: dose 300 mg/kg, route intraperitoneal; settings: in vivo, 72 h; outline: as §1
[3] = tested on: Mus musculus; experiment: Toxicity in CD1 mouse assessed as glutamic-oxalacetate transaminase level at 450 mg/kg, po after 3 days; assay type: organism-based; set-up: dose 450 mg/kg, route oral; settings: in vivo, 72 h
Outline: (§2)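 Healthy female CD1 mice (5–7 per group) received a single oral dose of 450 mg/kg or an i.p. dose of 300 mg/kg, with vehicle controls. On day 3 they were sacrificed under ether anaesthesia. Blood was drawn from the subclavian artery and kept at 0 °C in EDTA or heparin. Leukocytes, haemoglobin, haematocrit, GPT and GOT were measured within 24 h and compared with normal ranges.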

[4] = tested on: Mus musculus; experiment: Toxicity in CD1 mouse lung at 300 mg/kg, ip after 3 days by histological study; assay type: organism-based; set-up: dose 300 mg/kg, route intraperitoneal; settings: in vivo, 72 h; outline: as §1
[5] = tested on: Mus musculus; experiment: Toxicity in CD1 mouse brain at 450 mg/kg, po after 3 days by histological study; assay type: organism-based; set-up: dose 450 mg/kg, route oral; settings: in vivo, 72 h; outline: as §1
[6] = tested on: Mus musculus; experiment: Toxicity in CD1 mouse assessed as glutamic-oxalacetate transaminase level at 300 mg/kg, ip after 3 days; assay type: organism-based; set-up: dose 300 mg/kg, route intraperitoneal; settings: in vivo, 72 h; outline: as §2
[7] = tested on: Mus musculus; experiment: Toxicity in CD1 mouse assessed as hematocrite level at 300 mg/kg, ip after 3 days; assay type: organism-based; set-up: dose 300 mg/kg, route intraperitoneal; settings: in vivo, 72 h; outline: as §2
[8] = tested on: Mus musculus; experiment: Toxicity in CD1 mouse assessed as decrease in weight respect to day zero at 300 mg/kg, ip after 3 days; assay type: organism-based; set-up: dose 300 mg/kg, route intraperitoneal; scale not given: the % may be the effect or the level left; settings: in vivo, 72 h
Outline: (§3)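 Healthy 2-month-old female CD1 mice (20–22 g, 5–7 per group) received one dose. Oral doses of 450 or 300 mg/kg were given by intragastric syringe; i.p. doses of 300 or 150 mg/kg by injection. Drugs were suspended in saline:Tween 80 (4:1), and a vehicle-only control was included. Mice were weighed and observed daily for 3 days. Weight change is expressed as percent relative to day zero.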

[9] = tested on: Mus musculus; experiment: Toxicity in CD1 mouse assessed as leukocyte level at 450 mg/kg, po after 3 days; assay type: organism-based; set-up: dose 450 mg/kg, route oral; settings: in vivo, 72 h; outline: as §2
[10] = tested on: Mus musculus; experiment: Toxicity in CD1 mouse intestine at 450 mg/kg, po after 3 days by histological study; assay type: organism-based; set-up: dose 450 mg/kg, route oral; settings: in vivo, 72 h; outline: as §1
[11] = tested on: Mus musculus; experiment: Toxicity in CD1 mouse assessed as glutamic-pyruvate transaminase level at 450 mg/kg, po after 3 days; assay type: organism-based; set-up: dose 450 mg/kg, route oral; settings: in vivo, 72 h; outline: as §2
[12] = tested on: Mus musculus; experiment: Toxicity in CD1 mouse assessed as glutamic-pyruvate transaminase level at 300 mg/kg, ip after 3 days; assay type: organism-based; set-up: dose 300 mg/kg, route intraperitoneal; settings: in vivo, 72 h; outline: as §2
[13] = tested on: Mus musculus; experiment: Toxicity in CD1 mouse assessed as increase in weight respect to day zero at 450 mg/kg, po after 3 days; settings: in vivo, 72 h
[14] = tested on: Mus musculus; experiment: Toxicity in CD1 mouse heart at 300 mg/kg, ip after 3 days by histological study; assay type: organism-based; set-up: dose 300 mg/kg, route intraperitoneal; settings: in vivo, 72 h; outline: as §1
[15] = tested on: Mus musculus; experiment: Toxicity in CD1 mouse brain at 300 mg/kg, ip after 3 days by histological study; assay type: organism-based; set-up: dose 300 mg/kg, route intraperitoneal; settings: in vivo, 72 h; outline: as §1
[16] = tested on: Mus musculus; experiment: Toxicity in CD1 mouse kidney at 450 mg/kg, po after 3 days by histological study; assay type: organism-based; set-up: dose 450 mg/kg, route oral; settings: in vivo, 72 h; outline: as §1
[17] = tested on: Mus musculus; experiment: Toxicity in CD1 mouse lung at 450 mg/kg, po after 3 days by histological study; assay type: organism-based; set-up: dose 450 mg/kg, route oral; settings: in vivo, 72 h; outline: as §1
[18] = tested on: Mus musculus; experiment: Toxicity in CD1 mouse liver at 450 mg/kg, po after 3 days by histological study; assay type: organism-based; set-up: dose 450 mg/kg, route oral; settings: in vivo, 72 h; outline: as §1
[19] = tested on: Mus musculus; experiment: Toxicity in CD1 mouse assessed as haemoglobin level at 450 mg/kg, po after 3 days; assay type: organism-based; set-up: dose 450 mg/kg, route oral; settings: in vivo, 72 h; outline: as §2
[20] = tested on: Mus musculus; experiment: Toxicity in CD1 mouse assessed as survival at 450 mg/kg, po after 3 days; assay type: organism-based; set-up: dose 450 mg/kg, route oral; settings: in vivo, 72 h
Outline: (§4)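 Healthy 2-month-old female CD1 mice (20–22 g), groups of 5–7, given one oral dose by intragastric syringe or one i.p. injection. Compound suspended in saline:Tween 80 (4:1) with sonication just before dosing; vehicle-treated controls included. Weighed and observed daily over 3 days for skin, physical aspect, activity and faeces; survival recorded at day 3.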

[21] = tested on: Mus musculus; experiment: Toxicity in CD1 mouse kidney at 300 mg/kg, ip after 3 days by histological study; assay type: organism-based; set-up: dose 300 mg/kg, route intraperitoneal; settings: in vivo, 72 h; outline: as §1
[22] = tested on: Mus musculus; experiment: Toxicity in CD1 mouse assessed as hematocrite level at 450 mg/kg, po after 3 days; assay type: organism-based; set-up: dose 450 mg/kg, route oral; settings: in vivo, 72 h; outline: as §2
[23] = tested on: Trypanosoma cruzi; experiment: Growth inhibition of Trypanosoma cruzi Tulahuen 2 epimastigote at 5 uM after 5 days; assay type: functional; set-up: Activity: scale not given: the % may be the effect or the level left; settings: for inhibition of growth at 5 µM: Trypanosoma cruzi, Tulahuen 2, 120 h, read-out: GI
[24] = tested on: Mus musculus; experiment: Toxicity in CD1 mouse assessed as leukocyte level at 300 mg/kg, ip after 3 days; assay type: organism-based; set-up: dose 300 mg/kg, route intraperitoneal; settings: in vivo, 72 h; outline: as §2
[25] = tested on: Mus musculus; experiment: Toxicity in CD1 mouse assessed as haemoglobin level at 300 mg/kg, ip after 3 days; assay type: organism-based; set-up: dose 300 mg/kg, route intraperitoneal; settings: in vivo, 72 h; outline: as §2
[26] = tested on: Mus musculus; experiment: Toxicity in CD1 mouse liver at 300 mg/kg, ip after 3 days by histological study; assay type: organism-based; set-up: dose 300 mg/kg, route intraperitoneal; settings: in vivo, 72 h; outline: as §1
[27] = tested on: Mus musculus; experiment: Toxicity in CD1 mouse assessed as decrease in weight respect to day zero at 450 mg/kg, po after 3 days; assay type: organism-based; set-up: dose 450 mg/kg, route oral; scale not given: the % may be the effect or the level left; settings: in vivo, 72 h; outline: as §3
[28] = tested on: Mus musculus; experiment: Toxicity in CD1 mouse assessed as survival at 300 mg/kg, po after 3 days; assay type: organism-based; set-up: dose 300 mg/kg, route oral; settings: in vivo, 72 h; outline: as §4
[29] = tested on: Mus musculus; experiment: Toxicity in CD1 mouse assessed as survival at 300 mg/kg, ip after 3 days; assay type: organism-based; set-up: dose 300 mg/kg, route intraperitoneal; settings: in vivo, 72 h; outline: as §4
[30] = tested on: Mus musculus; experiment: Toxicity in CD1 mouse assessed as decrease in weight respect to day zero at 300 mg/kg, po after 3 days; assay type: organism-based; set-up: dose 300 mg/kg, route oral; scale not given: the % may be the effect or the level left; settings: in vivo, 72 h; outline: as §3
[31] = tested on: Mus musculus; experiment: Toxicity in CD1 mouse assessed as decrease in weight respect to day zero at 150 mg/kg, ip after 3 days; assay type: organism-based; set-up: dose 150 mg/kg, route intraperitoneal; scale not given: the % may be the effect or the level left; settings: in vivo, 72 h; outline: as §3
[32] = tested on: Mus musculus; experiment: Toxicity in CD1 mouse assessed as survival at 150 mg/kg, ip after 3 days; assay type: organism-based; set-up: dose 150 mg/kg, route intraperitoneal; settings: in vivo, 72 h; outline: as §4
[33] = tested on: Trypanosoma cruzi; experiment: Antitrypanosomal activity against Trypanosoma cruzi infected in po dosed CD1 mouse assessed as prevention of inflammatory infiltrates in heart administered daily for 14 days measured on day 45; assay type: functional, organism-based
Outline: (§5)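 T. cruzi, a Uruguayan patient isolate, was inoculated intradermally into 2-month-old female CD1 mice (20–22 g). Dosing began on day 15 after parasitaemia was observed. Drugs were suspended in saline:Tween 80 (4:1) and given by intragastric syringe once daily for 14 days, with untreated controls. On day 45 after treatment start, heart and muscle sections were scored by two independent observers for amastigotes and inflammatory infiltrates. Groups had 5–7 mice.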

[34] = tested on: Trypanosoma cruzi; experiment: Antitrypanosomal activity against Trypanosoma cruzi infected in po dosed CD1 mouse assessed as prevention of amastigote nest in heart administered daily for 14 days measured on day 45; assay type: functional, organism-based; outline: as §5
[35] = tested on: Mus musculus; experiment: Toxicity in CD1 mouse assessed as increase in weight respect to day zero at 300 mg/kg, ip after 3 days; assay type: organism-based; set-up: dose 300 mg/kg, route intraperitoneal; settings: in vivo, 72 h; outline: as §3

Structure (SMILES)	Activity [1]	Activity [2]	Activity [3] [IU/L]	Activity [4]	Activity [5]	Activity [6] [IU/L]	Activity [7] [%]	Activity [9] [µL⁻¹]	Activity [10]	Activity [11] [IU/L]	Activity [14]	Activity [15]	Activity [16]	Activity [17]	Activity [18]	Activity [20]	Activity [21]	inhibition of growth at 5 µM [23] [%]	Activity [26]	Activity [29]	further results
CCCCCCOC(=O)N/N=C/c1ccc([N+](=O)[O-])o1	Non-toxic	Non-toxic	192	Non-toxic	Non-toxic	140	38.7	2700	Non-toxic	34	Non-toxic	Non-toxic	Non-toxic	Non-toxic	Toxic	Non-toxic	Non-toxic	93	Toxic	–	Activity [8]: 0%; Activity [12]: 32 IU/L; Activity [13]: 3%; Activity [19]: 10.6 g/dL; Activity [22]: 34.4%; Activity [24]: 4900 µL⁻¹; Activity [25]: 12.3 g/dL
CC1CS(=O)(=O)CCN1/N=C/c1ccc([N+](=O)[O-])o1 (stereo not drawn) [NIFURTIMOX]	Non-toxic	Non-toxic	162	Non-toxic	Non-toxic	177	39.3	6700	Non-toxic	49	Non-toxic	Non-toxic	Toxic	Non-toxic	Toxic	Non-toxic	Non-toxic	46	Toxic	Non-toxic	Activity [27]: 6%; Activity [28]: Non-toxic; Activity [8]: 3%; Activity [12]: 32.5 IU/L; Activity [19]: 13.5 g/dL; Activity [30]: 0%; Activity [22]: 42.4%; Activity [24]: 5100 µL⁻¹; Activity [25]: 13.2 g/dL
CCCCNC(=O)N/N=C/c1ccc([N+](=O)[O-])o1	Non-toxic	Non-toxic	–	Non-toxic	Non-toxic	–	–	–	Toxic	–	Non-toxic	Non-toxic	Toxic	Non-toxic	Toxic	Non-toxic	Toxic	30	Toxic	Toxic	Activity [31]: 6%; Activity [27]: 1%; Activity [28]: Non-toxic; Activity [32]: Non-toxic; Activity [33]: Active; Activity [30]: 4%; Activity [34]: Active
COCCNC(=O)N/N=C/c1ccc([N+](=O)[O-])o1	Non-toxic	Non-toxic	–	Non-toxic	Non-toxic	–	–	–	Non-toxic	–	Non-toxic	Non-toxic	Toxic	Non-toxic	Toxic	Non-toxic	Non-toxic	20	Toxic	Toxic	Activity [31]: 1%; Activity [27]: 0%; Activity [28]: Non-toxic; Activity [32]: Non-toxic; Activity [33]: Active; Activity [30]: 0%; Activity [34]: Active
CCCCCCOC(=O)N/N=C/C=C/c1ccc([N+](=O)[O-])o1	Non-toxic	Non-toxic	164	Non-toxic	Non-toxic	172	22.9	6600	Non-toxic	42	Non-toxic	Non-toxic	Toxic	Non-toxic	Toxic	Non-toxic	Non-toxic	–	Toxic	Non-toxic	Activity [35]: 2%; Activity [12]: 33 IU/L; Activity [13]: 2%; Activity [19]: 13.5 g/dL; Activity [33]: Active; Activity [34]: Active; Activity [22]: 42.1%; Activity [23]: 86%; Activity [24]: 5300 µL⁻¹; Activity [25]: 12 g/dL
